Laboratory results: ChEMBL document CHEMBL5724801, “EUbOPEN Chemogenomics Library - Multiplex” (2024)
“And” between values parts separate entries of the source, which are not always exact repeats. Equal entries are not always repeated.

System: HEK-293T
Assay: Multiplex assay against HEK293T
Assay type: toxicity, cell-based
Conditions: human
Outline: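 Values for tubulin, mitochondrial-mass and membrane-permeability phenotypes are per cents of cells with healthy nuclei. These cells were identified by CellPathfinder machine-learning gating of live cells that had been stained at seeding with Hoechst33342, BioTracker Green Microtubule Cytoskeleton Dye, MitoTracker Red and Annexin V Alexa Fluor 680 and imaged on a CQ1 microscope at 37°C and 5% CO2 after compound addition. The gating first set Hoechst high-intensity objects apart from normal cells, then split normal cells into healthy, pyknosed or fragmented nuclei, and pyknosed cells into mitotic or apoptotic.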

[1] = 12 h, 1 µM, compound concentration 1 uM
[2] = 12 h, 10 µM, compound concentration 10 uM
[3] = 24 h, 1 µM, compound concentration 1 uM
[4] = 24 h, 10 µM, compound concentration 10 uM
[5] = 48 h, 1 µM, compound concentration 1 uM
[6] = 48 h, 10 µM, compound concentration 10 uM

CC(N)C1CCC(C(=O)Nc2ccncc2)CC1 (stereo not given) was tested, and the “Population Apoptotic (%)” value [1] was 7.48% and 4.2%, the “Population Fragmented Nuclei (%)” value [1] was 1.19% and 1.23% and the “Population Healthy Nuclei (%)” value [1] was 63.72% and 25.31%. The “Population Hoechst High Intensity Objects (%)” value [1] was 0.48% and 0%, the “Population Membrane Permeable-Phenotype (%)” value [1] was 0% and the “Population Mitotic Cells (%)” value [1] was 92.52% and 95.8%. For the same compound, the “Population Normal (%)” value [1] was 99.52% and 100%, the “Population Pyknosed Nuclei (%)” value [1] was 35.08% and 73.46% and the “Total Cell Count” value [1] was 421 and 162. The “Population Fragmented Nuclei (%)” value [2] was 1.2% and 1.9%, the “Population Healthy Nuclei (%)” value [2] was 60.28% and 29.75% and the “Population Hoechst High Intensity Objects (%)” value [2] was 0%. The “Population Membrane Permeable-Phenotype (%)” value [2] was 0.99% and 4.26%, the “Population Mitochondria Different-Phenotype (%)” value [2] was 27.81% and 17.02% and the “Population Mitotic Cells (%)” value [2] was 96.37% and 83.33%. The “Population Normal (%)” value [2] was 100%, the “Population Pyknosed Nuclei (%)” value [2] was 38.52% and 68.35% and the “Population Apoptotic (%)” value [3] was 2.15% and 8.97%. The “Population Fragmented Nuclei (%)” value [3] was 1.77% and 1.69%, the “Population Healthy Nuclei (%)” value [3] was 83.28% and 54.49% and the “Population Hoechst High Intensity Objects (%)” value [3] was 0.16% and 1.11%. The “Population Membrane Permeable-Phenotype (%)” value [3] was 0.97% and 3.09%, the “Population Mitochondria Different-Phenotype (%)” value [3] was 6.76% and 5.15% and the “Population Mitotic Cells (%)” value [3] was 97.85% and 91.03%. For the same compound, the “Population Normal (%)” value [3] was 99.84% and 98.89%, the “Population Pyknosed Nuclei (%)” value [3] was 14.95% and 43.82% and the “Population Tubulin-Different-Phenotype (%)” value [3] was 6.56% and 4.12%. For the same compound, the “Population Apoptotic (%)” value [4] was 4.95% and 13.95%, the “Population Fragmented Nuclei (%)” value [4] was 1.78% and 1.58% and the “Population Healthy Nuclei (%)” value [4] was 73.29% and 53.16%. The “Population Hoechst High Intensity Objects (%)” value [4] was 0% and 0.52%, the “Population Membrane Permeable-Phenotype (%)” value [4] was 0.19% and 2.97% and the “Population Mitochondria Different-Phenotype (%)” value [4] was 6.17% and 6.93%. The “Population Mitotic Cells (%)” value [4] was 95.05% and 86.05%, the “Population Normal (%)” value [4] was 100% and 99.48% and the “Population Pyknosed Nuclei (%)” value [4] was 24.93% and 45.26%. The “Population Tubulin-Different-Phenotype (%)” value [4] was 3.36% and 1.98%, the “Population Apoptotic (%)” value [5] was 7.52% and 3.77% and the “Population Fragmented Nuclei (%)” value [5] was 2.72% and 1.86%. For the same compound, the “Population Healthy Nuclei (%)” value [5] was 86.94% and 78.44%, the “Population Hoechst High Intensity Objects (%)” value [5] was 0% and 0.74% and the “Population Membrane Permeable-Phenotype (%)” value [5] was 3.76% and 2.84%. For the same compound, the “Population Mitochondria Different-Phenotype (%)” value [5] was 10.11% and 9.95%, the “Population Mitotic Cells (%)” value [5] was 92.48% and 96.23% and the “Population Normal (%)” value [5] was 100% and 99.26%. The “Population Pyknosed Nuclei (%)” value [5] was 10.34% and 19.7%, the “Population Fragmented Nuclei (%)” value [6] was 1.32% and 1.83% and the “Population Healthy Nuclei (%)” value [6] was 88.05% and 71.1%. For the same compound, the “Population Hoechst High Intensity Objects (%)” value [6] was 0% and 0.91%, the “Population Membrane Permeable-Phenotype (%)” value [6] was 2.25% and 0.65% and the “Population Mitochondria Different-Phenotype (%)” value [6] was 9.07% and 6.45%. The “Population Mitotic Cells (%)” value [6] was 96.89% and 81.36%, the “Population Normal (%)” value [6] was 100% and 99.09% and the “Population Pyknosed Nuclei (%)” value [6] was 10.63% and 27.06%. The “Population Tubulin-Different-Phenotype (%)” value [6] was 0.3% and 9.68%.
